Screening results (PubChem)
bCat nuc transl – modulators of beta-catenin nuclear translocation, primary screen, imaging, HeLa cells, immunofluorescence, high-content | nuclear translocation activity, % at 5 µM | hit rate 0.3% among 190,000;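 active = nuclear translocation activity above 50% at 5 µM, with a well cell count of 50 or more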;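 also: per-cell ratio of nuclear to cytoplasmic median beta-catenin stain intensity; plate controls were DMSO negative control for no effect and GSK-3 inhibitor IX positive control for full effect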
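Test system: human HeLa cells, endogenous beta-catenin. Times: 24 h compound exposure, 37°C. Measured by: beta-catenin immunofluorescence imaging with DAPI.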
L major viab – Leishmania major promastigote growth inhibition, primary screen | Leishmania major promastigotes, resazurin fluorescence viability | inhibition, % at 10 µM | hit rate 9% among 200,000 | AID 1063, 2008; in the data active = inhibition above about 50%;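 also: promastigotes grown with compound for 44 hours at 28 °C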
HSV replic up – enhancers of HSV replication in host cells, fold increase, host cell viability; HSV replication augmentation in cells; maximum fold increase; hit rate 0.005% among 220,000; AID 1956, 2009; in the data active = maximum fold increase above about 1.5; tested in PC3 cells
Dynein transport – inhibitors of GR-EGFP nuclear translocation, primary screen, dynein cargo transport inhibitor project, imaging, high-content, 3617.4 mouse cells; test concentration mostly 20 µM; stimulated with dexamethasone, 1 µM; active compounds read low; z-score, hits read low; hit rate 0.47% among 220,000; AID 1381, 2008;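 active = plate z-score of nuclear minus cytoplasmic receptor signal below a set negative limit, without overly bright fluorescence or cell loss, cut at about -3.5 in these data, passing the limit was not always enough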;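 also: z-score of nuclear minus cytoplasmic ring GR-EGFP intensity difference per well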
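Also added – dexamethasone, 1.0 µM final · Buffer or medium – tet-free, stripped-serum medium · Schedule – induction 48 h, compound 1 h, agonist 30 min · Detection – formaldehyde fixation, Hoechst nuclear stain, 10x automated fluorescence imaging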
MT stabilize HCS – microtubule stabilizers in HeLa cells, primary screen, imaging, high-content imaging | HeLa tubulin immunostaining HCS, 24 h; share of cells brighter than vehicle mean+2SD | % tubulin-high responders, % at 10 µM | hit rate 0.83% among 200,000;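 active = plate Z-score above 3 for both tubulin-high and condensed-nucleus cell shares, with cell loss under 80%, at 10 µM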;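 also: anti alpha tubulin signal scored within the nucleus-defined area of each cell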
Active calls of the source: *; i = inactive; / = not tested or not shown. The list is not random: actives were taken first. Their share in the collection is about 8.9%.

SMILES	bCat nuc transl	L major viab	HSV replic up	Dynein transport	MT stabilize HCS
CN(C1CCCC1)C1CCN(C(=O)CNC(=O)/C=C/c2cccc(C(F)(F)F)c2)CC1	-1	76*	i	0.24	3
COc1ccc(C(=O)C2CCCN(Cc3sc(N4CCCC4)nc3Cl)C2)c(OC)c1 (centres undefined)	-2	99*	i	0.13	3
CC1CC(C)(C)NCc2ccccc21 (centres undefined)	5	1	i	0.18	5
CCOc1ccc(C(=O)NC(=S)Nc2ccc(N3CCCCC3)cc2)cc1[N+](=O)[O-]	0	99*	i	0.18	5
CC(=O)Nc1ccc(NC(=O)C(C)N2CCN(S(=O)(=O)c3ccc(C)cc3)CC2)cc1 (centres undefined)	-4	-4	i	-1.2	3
Cc1cc(C(=O)CN2C(=O)c3ccccc3C2=O)c(C)n1Cc1cccs1	-4	-7	i	0.27	3
CC(=O)Nc1ccc(C(=O)Nc2nc(-c3ccccn3)cs2)cc1	0	64*	i	-0.12	4
Cc1ccc(O)c(Sc2cc(C)ccc2O)c1	3	-12	i	-4.6	3
Cc1cccc(-n2c(N)c(-c3nc4ccccc4n3C)c3nc4ccccc4nc32)c1	-1	50	i	0.17	i
c1ccc(COc2ccccc2CNC23CC4CC(CC(C4)C2)C3)cc1	0	71*	i	-0.85	2
COc1ccccc1N1CCN(C2CC(=O)N(C)C2=O)CC1 (centres undefined)	0	3	i	-1.2	2
O=C(CCN1C(=O)C2C3C=CC(C3)C2C1=O)N1CCN(c2cccc(Cl)c2)CC1 (centres undefined)	1	56*	i	-0.99	2
O=c1c(-c2ccc(Cl)cc2)coc2c(CN3CCOCC3)c(O)ccc12	-4	59*	i	-0.41	2
Cc1cc(N/N=C/c2ccc(O)cc2O)nc(-n2nc(C)cc2C)n1	-1	100*	i	0.72	5
Cc1cccc2sc(NC(=O)c3cc(S(=O)(=O)N(C)C)ccc3N3CCCC3)nc12	1	52*	i	-0.23	3
CCN1/C(=C/C(C)=O)Sc2ccc(OC)cc21	6	-5	i	-0.94	13
Oc1ccc(/C=N/N=C/c2ccc(O)cc2)cc1	1	-1	i	0.35	5
C(=N\Nc1nc(N2CCCCCC2)nc(N2CCCCCC2)n1)/c1ccccc1	-2	61*	i	0.7	2
Oc1cccc(/C=N/Nc2cc(N3CCCC3)nc(N3CCCC3)n2)c1	-3	97*	i	-0.065	3
COC(=O)c1c(-c2ccc(C)cc2)csc1NC(=O)Cc1ccc(OC)c(OC)c1	/	1	/	0.09	3
CCOC(=O)c1ccc(NC(=S)N(CCCN2CCCC2)Cc2ccco2)cc1	2	80*	i	-0.44	4
CCOC(=O)c1cc(-c2ccccc2)nn1CC1CC(c2ccc(Cl)cc2)=NO1 (centres undefined)	/	/	i	/	/
O=C(OCCN1CCOCC1)c1ccc2c(c1)OCCO2	-2	-3	i	1.2	2
CC1CCN(C(c2ccc(N(C)C)cc2)c2nnnn2Cc2ccc(F)cc2)CC1 (centres undefined)	6	-1	i	0.17	1
O=C(C1CCCN(Cc2ccccc2)C1)N1CCc2ccccc2C1 (centres undefined)	/	96*	i	-0.41	1
SMILES	bCat nuc transl	L major viab	HSV replic up	Dynein transport	MT stabilize HCS
Cn1c(=O)c2c(nc(-n3ccnc3)n2Cc2ccc(Cl)cc2Cl)n(C)c1=O	-1	84*	i	0.09	5
CCC(=O)c1ccc(OCC(O)CN2CCN(C(c3ccccc3)c3ccccc3)CC2)cc1 (centres undefined)	/	60*	i	-2.1	2
CCNc1nc(NCC)n2c(SC(C(=O)Nc3cc(C)ccc3OC)c3ccccc3)nnc2n1 (centres undefined)	1	89*	i	0.045	2
CC1CCCN(C(=O)c2cc(N3C(=O)C4C5CCC(C5)C4C3=O)ccc2Cl)C1 (centres undefined)	-2	-4	i	-1	2
Cc1nn(C)cc1C(C(=O)NC1CCCCC1)N(C(=O)Cc1cccs1)c1ccc(C(C)C)cc1 (centres undefined)	/	13	i	-0.36	1
Cc1ccc(OCCOCCN(C)C)c(Cl)c1	3	85*	i	0.1	4
O=C1CSC(c2cn(-c3ccccc3)nc2-c2cc3ccccc3oc2=O)N1Cc1cccnc1 (centres undefined)	/	35	i	0.025	1
CSc1cccc(CN2CCN(Cc3ccc(F)c(F)c3)C(CCO)C2)c1 (centres undefined)	-1	79*	i	-0.22	6
Cc1cc(/C=C2/SC(=O)NC2=O)c(C)n1-c1ccc(N2CCOCC2)cc1	-1	57*	i	0.39	2
COc1ccc(O)c(/C=N/Nc2nc(Nc3ccccc3)nc(-n3nc(C)cc3C)n2)c1	-3	101*	i	0.77	4
CCOC(=O)c1c(NC(=O)C2COc3ccccc3O2)sc2c1CC(C)(C)NC2(C)C (centres undefined)	-2	99*	i	-0.23	3
CCOC(=O)Cc1csc(NC(=O)c2ccc(C)cc2)n1	1	-1	i	0.41	2
CN(Cc1ccccc1)C(=O)CSc1nc2ccccc2c(=O)n1Cc1ccco1	0	45	i	-0.68	7
CCOC(=O)Nc1ccc2c(CN3C(=O)NC4(CCCC4)C3=O)cc(=O)oc2c1	-2	7	i	0.58	2
COc1ccc(N(C(=O)c2ccc(Cl)cc2)C2=CC3CCC(C2)N3C)cc1 (centres undefined)	-4	79*	i	-0.27	1
O=C1CC(c2ccccc2Cl)c2c(sc3c(=O)[nH]c(CCl)nc23)N1 (centres undefined)	1	/	i	-0.87	/
CCn1c(SCC(=O)Nc2cc(C)on2)nnc1-c1cccs1	-4	-6	i	-0.87	4
Cc1ccc(NC(=O)N2CCN(C/C=C/c3ccccc3)CC2)cc1	4	20	i	2.5	4
COc1ccc(S(=O)(=O)N2CC(C)N(S(=O)(=O)c3ccc(OC)cc3)CC2C)cc1 (centres undefined)	-4	/	i	/	/
CC(C)N(CCNCC(O)COc1ccc(C(C)(C)c2ccccc2)cc1)C(C)C (centres undefined)	5	94*	i	-0.68	3
Cc1ccccc1OCCOCCN1CCCCCC1	-2	99*	i	0.21	4
CCOC(=O)c1c(NC(=O)C2=C(C)NC(=S)NC2c2ccccc2C(F)(F)F)sc(C)c1C (centres undefined)	0	23	i	-0.83	2
C=CCNCCOc1ccc(C(C)(C)c2ccccc2)cc1	3	98*	/	-0.81	2
COc1ccc(-n2nnnc2SCC(=O)Nc2ccccc2N2CCOCC2)cc1OC	-2	93*	i	1.1	3
CN(C)S(=O)(=O)c1ccc(N2CCCC2)c(C(=O)Nc2nc3ccc(F)cc3s2)c1	-2	7	i	-0.58	4
S=C(NC1CCCCC1)N1CCn2cccc2C1c1ccncc1 (centres undefined)	2	0	i	0.71	5
CCOC(=O)C1=C(C)NC(=O)C1(NC(=O)c1cccnc1)C(F)(F)F (centres undefined)	-1	0	i	-0.41	2
O=C(Cn1nnc(-c2ccc(CN3CCOCC3)cc2)n1)N(c1ccccc1)c1ccccc1	-1	70*	i	0.067	2
COc1ccc(N(C(=O)Cn2nnc3ccccc32)C2(C(=O)NC3CCCC3)CCCCC2)cc1	/	8	i	-0.43	3
COc1cc(C(=O)Nc2ccc(-c3nnc(-c4ccco4)o3)cc2)cc(OC)c1OC	1	3	i	-0.25	3
